Test results reported in ChEMBL document CHEMBL4145619, “Computer-Assisted Discovery of Retinoid X Receptor Modulating Natural Products and Isofunctional Mimetics” (J Med Chem, 2018).
Calls of active or inactive are those of the source. No cut-off for these calls is given here.

How the values were obtained:
HepG2 = assay: Cytotoxicity against human HepG2 cells assessed as reduction in cell viability up to 100 uM after 48 hrs by WST1 assay; assay type: cell-based; settings: hepg2, 48 h
[1] = target: T1, Retinoic acid receptor gamma (Homo sapiens) (UniProt P13631); assay: Transactivation of human Gal4-fused RARgamma LBD expressed in HEK293T cells at 30 uM after 12 to 14 hrs by dual-glo luciferase assay; assay type: cell-based
T1 sequence (whole entry): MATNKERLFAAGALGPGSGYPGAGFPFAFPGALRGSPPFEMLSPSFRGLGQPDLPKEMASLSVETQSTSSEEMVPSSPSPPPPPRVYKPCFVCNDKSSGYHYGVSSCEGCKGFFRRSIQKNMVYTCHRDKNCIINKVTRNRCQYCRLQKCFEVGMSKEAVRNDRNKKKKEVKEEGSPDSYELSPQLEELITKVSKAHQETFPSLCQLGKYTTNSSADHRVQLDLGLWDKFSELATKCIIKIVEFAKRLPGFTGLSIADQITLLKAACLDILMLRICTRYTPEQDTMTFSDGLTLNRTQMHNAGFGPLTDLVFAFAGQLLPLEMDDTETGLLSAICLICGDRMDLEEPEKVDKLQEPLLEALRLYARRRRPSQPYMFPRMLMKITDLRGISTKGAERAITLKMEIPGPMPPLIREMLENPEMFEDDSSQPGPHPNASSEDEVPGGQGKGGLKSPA
Method in brief: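 Single-concentration selectivity profiling in Gal4-hybrid reporter gene assays in HEK293T cells. Each nuclear receptor construct (RAR, PPAR, LXR, FXR, CAR, VDR, PXR, RXR) was tested at 30 μM.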

- Activity [1]: inactive
Compound: CC1=C2[C@H](/C=C(\C)C(=O)O)CC[C@@H](C)[C@H]2CC1 [VALERENIC ACID]
- Activity (HepG2): Non-Toxic
